Consider 37 variants from the RNAGym collection of RNA variant scans (doi:10.1126/science.aae0568).

The labels stand for the following.
B1: tRNA (parent)
chain: GUUCCGUUGGCGUAAUGGUAACGCGUCUCCCUCCUAAGGAGAAGACUGCGGGUUCGAGUCCCGUACGGAACG

Fewer inactive variants are shown than the library holds.

This data set covers variants of B1. The experiment in a line: yeast fitness relative to wild type (ratio to wild type); higher = fitter; tRNA-Arg(CCU), competitive growth, 37 C, YPD. The method, boiled down: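 Variants of the tRNA-Arg(CCU) gene were chemically synthesised with a 3% per-site mutation rate across 69 sites and placed at the native genomic locus in Saccharomyces cerevisiae. Six parallel replicates of the pooled strains were competed in YPD at 37°C for 24 hours, and gene amplicons from the start and end populations were read by 100-nucleotide paired-end sequencing. Darwinian fitness relative to wild type was derived from changes in genotype frequencies. Genotypes required ≥ 100 starting reads, and estimates < 0.5 were set to 0.5.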
Take GUUCGGUUGGCGUAAUGAUAACGCGUCUCCCUCCUAAGGAGCAGCCUGCGGGUUCGAGUCCCGUACGGAACG [C5G G18A A42C A45C]: the yeast fitness is not above 0.5. Turning to GUUACGUUGGCGUAAUGGUAACGCGUCUCCCUCCUAAGGAGAAGACUGCGGGUUCGAGUCCCGUACAGAACG [C4A G67A], the yeast fitness turned out to be 0.781. For GUUCCGUUGGCGUCAUGGUAACGCGUCUCCCUCCUAAGGAGAAGAAGGCGGGUUCGAGUCCCGUACGGAACG [A14C C46A U47G], the yeast fitness is not above 0.5. As to GUUCCGUUGGGGUAGUGGUAACGCGACUCCCACCUAAAGCGAAGACUGCGGGUUCGAGUCCCGUACGGAACG [C11G A15G U26A U32A G38A A40C], the yeast fitness turned out to be 0.546. Under GAUCCGUUGGCGUAAUGGUAACACGUCUGCCUCCUAAGGAGAAGUCUGCGGGUUCGAGUGUCGUACGGGACG [U2A G23A C29G A45U C60G C61U A69G] stands not above 0.5; under GUUCCGUUGGCAUAAUGAUAACGCGUCUCCCUCCUAAGGAGAAGACUGCGGGUUCGAGUCGCGUACGGAGCG [G12A G18A C61G A70G], 0.682; under GUUCCGUUGGGGUAAUGGUAACGCGUCUCCCUCCUAAGGAGAAGACUGCGGGUUCGAGUUCGGUACGGAGCG [C11G C60U C62G A70G], not above 0.5.

For the variant GUUCCGUUGGCGUAAUGGUAACGCGUAUCCCUCCCAAGGAGUAGACUGCGGGUUCGAGUCCCGUACGGGACG [C27A U35C A42U A69G], the yeast fitness was not above 0.5. GUUCCGUUGGCGUAAUGGUAACGCAUCUCCCUCCCAAGGAGAAGACUGCGGGUUCGAGUCCCGUACGGAACG [G25A U35C]: the yeast fitness turned out to be 0.942. Under GUUCCGUUGGCGUAAUGGUAACGCGUCUCCCUCCUAAGGAGAAGACUGGGGGUUCGAGUCCCGUACGCAACG [C49G G68C] stands 0.704; under GAUCCCUUGGCGUAACGGUAACGUGUCUCCCUCCUAAGGAGAAGACUGCGGGUUCGAGUCCCGUACGGAACG [U2A G6C U16C C24U], 0.523. For GUUCCGUUGGCGUAAUGGUAACGAGUCUCCCUCCUAGGGAGAAGACUGCGGGUUUGAGUGCCGUACGGAACG [C24A A37G C55U C60G], the yeast fitness is not above 0.5. Regarding GUUCCGUUGGCGUAGUGGUAACGCGUUUCCCUCCUAAGGAGAAGACUGCGGGUUCGAGUCCCGUACGGAACG [A15G C27U], the yeast fitness stood at 0.939. With GUUCCGUUGGCGUAAUGGUAACGCGUCUCCCUCCUAAGGACAAGACUGCGGGUUCGAGUCCCGCACGGAACG [G41C U64C], the yeast fitness was 0.896. Consider GUUACGUUGGCGUAAUGGUAACGCGUCUCCCUCCUAAGGAGAAGAAUGCGGGUUCGAGUCCCGUACGGAACG [C4A C46A], for which the yeast fitness came to 0.997. Consider GUUCCGUUGGCGUAAUGGUAACGCGUCUCCUUCCUAAGGAGAAGACUGCGGGUUUGAGUCCCGUACGGAACG [C31U C55U], for which the yeast fitness is 0.72. With GUUCCGUUGGCGUAAUGGUAACGCGUCUCCAUCCUAAGGAGAAGACUGCGGGUUCGAGUCCCGUACGGAACG [C31A], the yeast fitness came to 0.848. As to GUUCGGUUGGCGUAAUGGUCACGCGUCUCCCUCGUAAGGAGAAGACUGCGGGUUCGAGUCCCGUACGGAACG [C5G A20C C34G], the yeast fitness was not above 0.5.

As to GUUCCCUUGGCGUAAUGGUAACGCGUCUGCCUCCUAAGGAGAAGACUGCGGGUUCGAGUCCCGUACGGAACG [G6C C29G], the yeast fitness was determined as 0.723.

As to GUUCCGUUGACGUAAUGGUAACGCGUCUCCCUCCUCAGGAGAAGCCUGCGGGUUCGAGUCCCGUACGGAUCG [G10A A36C A45C A70U], the yeast fitness was not above 0.5. For the variant GAUCCGUUGGCGGGAUGGUAACGCGUCACCCUCCUUAGGAGAAGUCUGCGGGUUCGGGUCCCGUACGGAACG [U2A U13G A14G U28A A36U A45U A57G], the yeast fitness is not above 0.5. As for GUUCCGUUGGCGUAAUGGUAACGCGUCUCCCUUCUAAGGAGAAGACUGUGCGUUUGAGUCCCGUACGGAACG [C33U C49U G51C C55U], the yeast fitness is not above 0.5. Consider GUUCCGUGGGCGUAAUGGUAACGCGUCUCUGUCCUAAGAAGAAGUCUGCGGAUUCGAGUCCCGUACGGAACG [U8G C30U C31G G39A A45U G52A], for which the yeast fitness came out at 0.567.

As for GUUCCGUUGGCGUCAUCGUAACGCGUUUCCCUCCUAAGGAGAAGACGGCGGGUUCGAGUCCCGUACGGAACG [A14C G17C C27U U47G], the yeast fitness is not above 0.5.

Turning to GUUCCGUUGGCGUAAUGGUAACGCGACUCACUCCUAAGGAGAAGACUGCGGGUUCGAGUCCCGUCCGGAACG [U26A C30A A65C], the yeast fitness came to 0.511. With GUUCCGUUGGCGUAAUGGUAACGCGUCUCCGUACUAAGGAGAAGACUGCGGGUUCGAGUCCCGUAAGGAACG [C31G C33A C66A], the yeast fitness was found to be 0.734. GUUCCGUUGGCGUAAUGGUAACGCGACUCCCUCCUAAGGAGAAGACCGCGGGUUCGAGUCCCGUACGGAACG [U26A U47C]: the yeast fitness worked out at 0.994. In the case of GUUCAGUUGGGGUAAUGGUAACGCGUCUCCCUACUAAAGAGAAGACUGCGGGUUCGAGUCCCGUACGGAACG [C5A C11G C33A G38A], the yeast fitness stood at 0.552.

With GUUCGGUAGGCGUAAUGGUAACGCGUCUCCCUCCUUAGGAGGAGACUGCAGGUUCGGGUCCCGUACGGAACG [C5G U8A A36U A42G G50A A57G], the yeast fitness was not above 0.5.

With GUUCCGUUGGCGUAAUGGUAACGCGUCUCCCUCGUAAGGAGUAGACUGCGGGUUCGAGUCUCGUACGGAACG [C34G A42U C61U], the yeast fitness was not above 0.5. Take GUUCCGUUGGCGUAGUAGUAACGCGUCUCCCUUCUAAGCAGAAGACUGCGGGUUCGAGUCCCGUACGGAACG [A15G G17A C33U G39C]: the yeast fitness is 0.54. Under GUUCCGUUGGCGUAAUGCUAACGCGUUUCCCUCCUAAGGAGAAGACUGCGGGUUCGAGUCCCGUACGGCACG [G18C C27U A69C] stands 0.502; under GUUGCGUUGGGGUAAUGGUAACGCGUCUCCCUCCUAAGGAGAAGACUGCGGGUUUGAGUCCCGUACGGAGCG [C4G C11G C55U A70G], not above 0.5. For GUUCCGUUGGCGUAAUGGUAACGCGUUUCUCUCCUAAGGAGAAGACUGCGGGAUCGAGUCCCGUGCGGCACG [C27U C30U U53A A65G A69C], the yeast fitness is not above 0.5. On to GUUACGUUGGAGCAAUGGUAACGCGUCGCCCUCCUAAGGAGAGGACUGCGGGUUCGAGUCCCGUACGGAACG [C4A C11A U13C U28G A43G], for which the yeast fitness was not above 0.5. Take GUUCCGUUGCCGUAAUGGUAACGCGUCUCUCUCCUAAGGAGAAGACUGCGGGUUCGAGUCCCGUACGGAACG [G10C C30U]: the yeast fitness was determined as 0.733. Under GUUCCGUUGGCGCAAUGGUAACGCAUCUCCUUCCUAAGGAGAAGACUGCGGGUUCGAGUCCCGUACGGAACG [U13C G25A C31U] stands 0.749.
